According to ChEMBL document CHEMBL4130630 (J Med Chem, 2018):

Legend:
[1] = target: T1, Sodium- and chloride-dependent GABA transporter 1 (Mus musculus, UniProt P31648); test: Inhibition of mouse GAT1 expressed in HEK293 cells assessed as reduction in [3H]GABA uptake preincubated for 25 mins followed by [3H]GABA addition measured after 4 mins by liquid scintillation counting analysis; type: cell-based
How it was run: (§1)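 HEK293 cells stably expressing the mouse GAT subtype (about 200000 cells) preincubated with compound for 25 min at 25 °C in the dark with shaking. Then 8 nM [3H]GABA plus 32 nM unlabeled GABA (final) added for 4 min. Stopped by filtration; filter radioactivity by scintillation counting. Photoisomerized 10 mM DMSO-d6 stocks (photostationary state, Z/E ratio by 1H NMR) diluted protected from light; non-irradiated stock tested in parallel.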

[2] = target: T2, GABA transporter 4 (Mus musculus, UniProt P31650); test: Inhibition of mouse GAT4 expressed in HEK293 cells assessed as reduction in [3H]GABA uptake preincubated for 25 mins followed by [3H]GABA addition measured after 4 mins by liquid scintillation counting analysis; type: cell-based; how it was run: as §1
T2 sequence (P31650 whole entry): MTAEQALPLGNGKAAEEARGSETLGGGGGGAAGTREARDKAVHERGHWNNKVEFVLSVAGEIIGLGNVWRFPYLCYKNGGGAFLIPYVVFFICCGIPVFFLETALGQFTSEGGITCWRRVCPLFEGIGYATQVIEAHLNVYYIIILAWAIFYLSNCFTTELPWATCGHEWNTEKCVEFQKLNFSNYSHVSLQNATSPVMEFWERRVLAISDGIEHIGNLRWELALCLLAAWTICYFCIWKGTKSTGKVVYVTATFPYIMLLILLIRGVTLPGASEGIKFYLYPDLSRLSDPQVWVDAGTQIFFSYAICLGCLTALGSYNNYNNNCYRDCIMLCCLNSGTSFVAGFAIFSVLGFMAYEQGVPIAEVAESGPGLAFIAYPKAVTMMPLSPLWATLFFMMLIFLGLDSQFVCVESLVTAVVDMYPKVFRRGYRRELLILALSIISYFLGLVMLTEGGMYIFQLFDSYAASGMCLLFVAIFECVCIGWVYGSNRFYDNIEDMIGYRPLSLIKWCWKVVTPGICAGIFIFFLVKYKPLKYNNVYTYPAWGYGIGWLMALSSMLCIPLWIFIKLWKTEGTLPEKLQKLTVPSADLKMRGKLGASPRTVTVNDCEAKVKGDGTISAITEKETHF

[3] = target: T1, Sodium- and chloride-dependent GABA transporter 1; test: Inhibition of mouse GAT1 expressed in HEK293 cells assessed as reduction in [3H]GABA uptake; type: cell-based
[4] = target: Sodium- and chloride-dependent GABA transporter 1 (Mus musculus) (UniProt P31648); test: Inhibition of GAT1 in C57BL/6N mouse dentate gyrus granule cells assessed as induction of tonic GABAA receptor-mediated current response by measuring shift in holding current amplitude at 10 uM by Whole cell voltage-clamp method
How it was run: (§2)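 Acute 350 μm coronal dorsal hippocampal slices from mice, recovered 30 min at 34 °C then ≥30 min at room temperature in carbogenated saline (pH 7.4). Superfused at room temperature with NBQX 5 μM, APV 50 μM, CGP 55845 5 μM. Granule cell whole-cell voltage clamp at −70 mV. Compound bath-applied; activated form made by 340 nm UV for 10 min on 10 mM stock just before addition; bicuculline methiodide 20 μM.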

[5] = target: T1, Sodium- and chloride-dependent GABA transporter 1; test: (§3) Inhibition of mouse GAT1 expressed in HEK293 cells assessed as reduction in [3H]GABA uptake preincubated cells with photoirradiated compound for 25 mins followed by [3H]GABA addition measured after 4 mins by liquid scintillation counting method; type: cell-based; how it was run: as §1
[6] = Half life of thermal relaxation of compound in pH 7.4 DMSO-d6/phosphate-buffer using photoirradiated compound at 10 uM incubated in dark by UV/vis-spectroscopy; type: physicochemical; settings: pH 7.4, 10 µM
[7] = Half life of thermal relaxation of compound in pH 7.4 DMSO-d6/phosphate-buffer using photoirradiated compound at 25 uM incubated in dark by UV/vis-spectroscopy; type: physicochemical; settings: pH 7.4, 25 µM
[8] = Half life of thermal relaxation of compound in pH 7.4 DMSO-d6/phosphate-buffer using photoirradiated compound at 20 uM incubated in dark by UV/vis-spectroscopy; type: physicochemical; settings: pH 7.4, 20 µM
[9] = Half life of thermal relaxation of compound in pH 7.4 DMSO-d6/phosphate-buffer using photoirradiated compound at 50 uM incubated in dark by UV/vis-spectroscopy; type: physicochemical; settings: pH 7.4, 50 µM
[10] = Half life of thermal relaxation of compound in DMSO-d6 using photoirradiated compound by 1H NMR method; type: physicochemical
How it was run: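 Irradiated to photostationary state as 10 mM stock in DMSO-d6 (1 mL, within 10 min); 1H NMR spectra recorded starting immediately after irradiation. Z/E fraction α from spectra plotted against time, fit to a single exponential to give half-life; 25 °C.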

[11] = target: T1, Sodium- and chloride-dependent GABA transporter 1; test: Inhibition of mouse GAT1 assessed as reduction in GABA uptake
[12] = target: T1, Sodium- and chloride-dependent GABA transporter 1; test: Inhibition of mouse GAT1 assessed as reduction in GABA uptake using photoirradiated compound
How it was run: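 A 10 mM DMSO-d6 stock was irradiated to its photostationary state: 350 nm Rayonet for diphenyldiazenes, 375 nm LED for naphthylphenyldiazenes. (Z)/(E) ratio was checked by 1H NMR, and dilutions were made protected from light. mGAT1-HEK293 cells were preincubated 25 min at 25 °C in the dark, then given 4 min uptake of 8 nM [3H]GABA plus 32 nM GABA. Filtration and scintillation counting gave pIC50.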

[13] = target: T3, GABA transporter 4 (Mus musculus) (UniProt P31650); test: as §3, with “GAT4” for “GAT1”, “uptake by measuring remaining [3H]GABA uptake levels” for “uptake”, “compound at 100 uM” for “compound”, “method relative to control” for “method”; type: cell-based
T3 sequence (whole entry): T2 sequence (P31650 whole entry)

[14] = target: Sodium- and chloride-dependent GABA transporter 1 (Mus musculus) (UniProt P31648); test: (§4) Inhibition of GAT1 in C57BL/6N mouse dentate gyrus granule cells assessed as induction of tonic GABAA receptor-mediated current response by measuring shift in holding current amplitude using UV-activated compound at 10 uM by Whole cell voltage-clamp method; how it was run: as §2
[15] = target: Sodium- and chloride-dependent GABA transporter 1 (Mus musculus) (UniProt P31648); test: as §4, with “uM in presence of GABAA receptor blocker bicuculline methiodide” for “uM”; how it was run: as §2
[16] = tested on: betaine/GABA transporter BGT1, Slc6a12 (Mus musculus); test: Inhibition of mouse GAT2 expressed in HEK293 cells assessed as reduction in [3H]GABA uptake by measuring remaining [3H]GABA uptake levels preincubated cells with photoirradiated compound at 100 uM for 25 mins followed by [3H]GABA addition measured after 4 mins by liquid scintillation counting …
[17] = tested on: GABA transporter 2, Slc6a13 (Mus musculus); test: Inhibition of mouse GAT3 expressed in HEK293 cells assessed as reduction in [3H]GABA uptake by measuring remaining [3H]GABA uptake levels preincubated cells with photoirradiated compound at 100 uM for 25 mins followed by [3H]GABA addition measured after 4 mins by liquid scintillation counting …

Row | Compound | IC50 [1] [µM] | IC50 [5] [µM] | also measured
1 | O=C(O)[C@@H]1CCCN(CCC#Cc2ccc(/N=N/c3ccccc3)cc2)C1 | 0.417 | – | IC50 [2]: 10 to 100 µM
2 | O=C(O)C1CCCN(CC/C=C/c2cccc(/N=N/c3ccccc3)c2)C1 (stereo unspecified) | 38 | – | –
3 | O=C(O)C1CCCN(CCC/C=C/c2cccc(/N=N/c3ccccc3)c2)C1 (stereo unspecified) | 38 | – | –
4 | O=C(O)C1CCCN(CCC/C=C/c2ccc(/N=N/c3ccccc3)cc2)C1 (stereo unspecified) | 5.75 | – | –
5 | O=C(O)C1CCCN(CCC#Cc2ccc(/N=N/c3ccccc3)cc2)C1 (stereo unspecified) | 0.646 | – | –
6 | O=C(O)C1CCCN(CCC#Cc2cccc(/N=N/c3ccccc3)c2)C1 (stereo unspecified) | 32.4 | – | –
7 | O=C(O)C1CCCN(CC/C=C/c2ccc(/N=N/c3cccc4ccccc34)cc2)C1 (stereo unspecified) | 8.71 | – | –
8 | O=C(O)C1CCCN(CC/C=C/c2ccccc2-c2ccccc2)C1 (stereo unspecified) | – | – | IC50 [3]: 0.162 µM
9 | O=C(O)[C@@H]1CCCN(CCC#Cc2cccc(/N=N/c3cccc4ccccc34)c2)C1 | 4.27 | – | IC50 [2]: 10 to 100 µM
10 | O=C(O)C1CCCN(CCCC#Cc2cccc(/N=N/c3cccc4ccccc34)c2)C1 (stereo unspecified) | 12.3 | – | –
11 | O=C(O)C1CCCN(CCC/C=C/c2cccc(/N=N/c3cccc4ccccc34)c2)C1 (stereo unspecified) | 19.5 | – | –
12 | O=C(O)C1CCCN(CCCC#Cc2cccc(/N=N/c3ccccc3)c2)C1 (stereo unspecified) | 14.5 | – | –
13 | O=C(O)C1CCCN(CCC/C=C/c2ccc(/N=N/c3cccc4ccccc34)cc2)C1 (stereo unspecified) | 6.46 | – | –
14 | O=C(O)C1CCCN(CCCC#Cc2ccc(/N=N/c3cccc4ccccc34)cc2)C1 (stereo unspecified) | 3.02 | – | –
15 | O=C(O)[C@@H]1CCCN(CCC#Cc2ccc(/N=N/c3cccc4ccccc34)cc2)C1 | 0.0977 | – | IC50 [2]: 10 to 100 µM
16 | O=C(O)C1CCCN(CCC#Cc2cccc(/N=N/c3cccc4ccccc34)c2)C1 (stereo unspecified) | 6.46 | – | –
17 | O=C(O)C1CCCN(CCC#Cc2ccccc2-c2ccccc2)C1 (stereo unspecified) | – | – | IC50 [3]: 0.1 µM
18 | O=C(O)C1CCCN(CCCC#Cc2ccc(/N=N/c3ccccc3)cc2)C1 (stereo unspecified) | 7.59 | – | –
19 | O=C(O)C1CCCN(CC/C=C/c2ccc(/N=N/c3ccccc3)cc2)C1 (stereo unspecified) | 10 | – | –
20 | O=C(O)C1CCCN(CCC#Cc2ccc(/N=N/c3cccc4ccccc34)cc2)C1 (stereo unspecified) | 0.126 | – | –
21 | O=C(O)[C@@H]1CCCN(CCC#Cc2cccc(/N=N/c3ccccc3)c2)C1 | 22.4 | – | IC50 [2]: 10 to 100 µM; Activity [4]: -0.22 pA
22 | O=C(O)C1CCCN(CC/C=C/c2cccc(/N=N/c3cccc4ccccc34)c2)C1 (stereo unspecified) | 12.3 | – | –

Row | Compound | IC50 [1] [µM] | IC50 [5] [µM] | also measured
23 | O=C(O)C1CCCN(CCCC#Cc2ccc(N=Nc3cccc4ccccc34)cc2)C1 (mixture of isomers) | – | 4.9 | t1/2 [6]: 4.3 h
24 | O=C(O)C1CCCN(CCC#Cc2ccc(N=Nc3ccccc3)cc2)C1 (mixture of isomers) | – | 2.57 | t1/2 [7]: 115 h
25 | O=C(O)C1CCCN(CCCC#Cc2cccc(N=Nc3ccccc3)c2)C1 (mixture of isomers) | – | 4.07 | t1/2 [8]: 360 h
26 | O=C(O)C1CCCN(CCCC=Cc2ccc(N=Nc3ccccc3)cc2)C1 (mixture of isomers) | – | 23.4 | t1/2 [9]: 45.6 h
27 | O=C(O)C1CCCN(CCC#Cc2cccc(N=Nc3cccc4ccccc34)c2)C1 (mixture of isomers) | – | 1.95 | t1/2 [8]: 18 h
28 | O=C(O)C1CCCN(CCCC=Cc2cccc(N=Nc3ccccc3)c2)C1 (mixture of isomers) | – | 25.1 | t1/2 [8]: 288 h
29 | O=C(O)C1CCCN(CCCC#Cc2ccc(N=Nc3ccccc3)cc2)C1 (mixture of isomers) | – | 25.7 | t1/2 [7]: 163 h
30 | O=C(O)C1CCCN(CCC#Cc2cccc(N=Nc3ccccc3)c2)C1 (mixture of isomers) | – | 0.891 | t1/2 [9]: 528 h; t1/2 [10]: 360 h
31 | O=C(O)C1CCCN(CCC=Cc2cccc(N=Nc3cccc4ccccc34)c2)C1 (mixture of isomers) | – | 5.89 | t1/2 [8]: 22 h
32 | O=C(O)C1CCCN(CCC#Cc2ccc(N=Nc3cccc4ccccc34)cc2)C1 (mixture of isomers) | – | 0.229 | t1/2 [6]: 3.4 h
33 | O=C(O)[C@@H]1CCCN(CCOCCc2cccc(N=Nc3cccc4ccccc34)c2)C1 (mixture of isomers) | – | – | IC50 [11]: 0.407 µM; IC50 [12]: 1.66 µM
34 | O=C(O)[C@@H]1CCCN(CCC#Cc2cccc(N=Nc3ccccc3)c2)C1 (mixture of isomers) | – | 0.417 | Activity [13]: 57%; Activity [14]: -25.3 pA; Activity [15]: -1.84 pA; Activity [16]: 76%; Activity [17]: 60%
35 | O=C(O)[C@@H]1CCCN(CCC#Cc2ccc(N=Nc3ccccc3)cc2)C1 (mixture of isomers) | – | 1.45 | –
36 | O=C(O)[C@@H]1CCCN(CCC#Cc2ccc(N=Nc3cccc4ccccc34)cc2)C1 (mixture of isomers) | – | 0.182 | –
37 | O=C(O)C1CCCN(CCCC=Cc2ccc(N=Nc3cccc4ccccc34)cc2)C1 (mixture of isomers) | – | 6.17 | t1/2 [6]: 1.5 h
38 | O=C(O)C1CCCN(CCCC=Cc2cccc(N=Nc3cccc4ccccc34)c2)C1 (mixture of isomers) | – | 10 | t1/2 [8]: 11 h
39 | O=C(O)C1CCCN(CCC=Cc2ccc(N=Nc3cccc4ccccc34)cc2)C1 (mixture of isomers) | – | 7.41 | t1/2 [6]: 1.2 h
40 | O=C(O)C1CCCN(CCCC#Cc2cccc(N=Nc3cccc4ccccc34)c2)C1 (mixture of isomers) | – | 13.8 | t1/2 [8]: 43.2 h
41 | O=C(O)C1CCCN(CCC=Cc2ccc(N=Nc3ccccc3)cc2)C1 (mixture of isomers) | – | 37.2 | t1/2 [9]: 26.4 h
42 | O=C(O)[C@@H]1CCCN(CCC#Cc2cccc(N=Nc3cccc4ccccc34)c2)C1 (mixture of isomers) | – | 1 | –
43 | O=C(O)C1CCCN(CCC=Cc2cccc(N=Nc3ccccc3)c2)C1 (mixture of isomers) | – | 4.79 | t1/2 [7]: 312 h
